# Measurements reported in ChEMBL document CHEMBL1153431, “Potent inhibitors of pro-inflammatory cytokine production produced by a marine-derived bacterium” (J Med Chem, 2009).
# Legend:
# [1] = Inhibition of pro-inflammatory cytokine IL13 production in ovalbumin-stimulated BALB/c mouse TH2 cells after 48 hrs by sandwich-ELISA; format: functional, cell-based; conditions: TH2, 48 h
# Outline: (§1)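 Splenocytes from female Balb-C mice (6-8 weeks) immunized subcutaneously weekly for four weeks with 25 µg OVA adsorbed to 1 mg alum in PBS. Cells in RPMI-1640 at 1.3 × 10^6 cells/mL, given compound in DMSO plus OVA allergen; DMSO and DMSO+OVA replicate wells as controls. After 48 h incubation, supernatant cytokine measured by colorimetric sandwich ELISA.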
# [2] = Inhibition of pro-inflammatory cytokine IL5 production in ovalbumin-stimulated BALB/c mouse TH2 cells after 48 hrs by sandwich-ELISA; format: functional, cell-based; conditions: TH2, 48 h; outline: as §1
# [3] = Cytotoxicity against BALB/c mouse TH2 cells after 48 hrs by Trypan blue assay; format: cell-based; conditions: read-out: LD50
# Outline: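 Splenocytes from OVA/alum-immunized female Balb-C mice (6-8 weeks) in RPMI-1640 at 1.3 × 10^6 cells/mL, exposed to compound in DMSO with OVA allergen for 48 h. Adherent cells stained with trypan blue and counted visually on a hemocytometer to assess viability.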
# [4] = Inhibition of pro-inflammatory cytokine IL5 production in ovalbumin-stimulated BALB/c mouse TH2 cells at 5 nM after 48 hrs by sandwich-ELISA relative to control; format: functional; parameters: scale not given: the % may be the effect or the level left
# Outline: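 Splenocytes from female BALB/c mice (6-8 weeks) were used, taken after weekly subcutaneous immunisation for 4 weeks with 25 µg OVA on 1 mg alum in PBS. Cells were held at 1.3 × 10^6 cells/mL in RPMI-1640 and given compound in DMSO plus OVA for 48 h. Controls were DMSO ± OVA wells. Supernatant IL-5 was read by colorimetric sandwich ELISA.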
# [5] = Therapeutic index, ratio of LD50 for BALB/c mouse TH2 cells to IC50 for pro-inflammatory cytokine production in BALB/c mouse TH2 cells; format: cell-based; conditions: read-out: TI
# Outline: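 Splenocytes came from OVA/alum-immunised female BALB/c mice (25 µg OVA s.c. weekly for 4 weeks) and were held at 1.3 × 10^6 cells/mL in RPMI-1640. They were exposed to compound in DMSO with OVA for 48 h, with DMSO ± OVA control wells. Cytokines in the supernatant were measured by sandwich ELISA. Viability of adherent cells was scored by trypan blue hemocytometer counting.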
# [6] = Inhibition of pro-inflammatory cytokine IL1 production in ovalbumin-stimulated BALB/c mouse APC at 10 nM after 48 hrs by sandwich-ELISA relative to control; format: functional; parameters: scale not given: the % may be the effect or the level left; outline: as §1
# [7] = Inhibition of pro-inflammatory cytokine TNFalpha production in ovalbumin-stimulated BALB/c mouse APC at 10 nM after 48 hrs by sandwich-ELISA relative to control; format: functional; parameters: scale not given: the % may be the effect or the level left; outline: as §1
Compound,IC50 [1] [µM],IC50 [2] [µM],CC50 at 48 h [3] [µM],Activity [4] [%],selectivity ratio [5],Activity [6] [%],Activity [7] [%]
C[C@@H]1C[C@H]2[C@@H]3CCC4=CC(=O)C=C[C@]4(C)[C@@]3(F)[C@@H](O)C[C@]2(C)[C@@]1(O)C(=O)CO [DEXAMETHASONE],0.005,0.005,> 7.1,>80,–,–,–
CC(=O)O[C@H]1[C@H](C)OC(=O)[C@@H](NC(=O)c2cccc(NC=O)c2O)[C@@H](C)OC(=O)[C@@H]1Cc1ccccc1 [SPLENOCIN A],–,0.0031,> 1.8,–,–,–,–
CC(C)C(=O)O[C@H]1[C@H](C)OC(=O)[C@@H](NC(=O)c2cccc(NC=O)c2O)[C@@H](C)OC(=O)[C@@H]1Cc1ccccc1 [SPLENOCIN B],0.0016,0.0018,> 1.7,>80,> 500,85,75
CCC(C)C(=O)O[C@H]1[C@H](C)OC(=O)[C@@H](NC(=O)c2cccc(NC=O)c2O)[C@@H](C)OC(=O)[C@@H]1Cc1ccccc1 (some centres undefined) [SPLENOCIN C],0.0073,0.0067,> 0.56,–,–,–,–
CC[C@H]1C(=O)O[C@H](C)[C@H](NC(=O)c2cccc(NC=O)c2O)C(=O)O[C@@H](C)[C@@H]1OC(=O)c1ccccc1 [SPLENOCIN D],0.0437,0.0479,> 0.55,–,–,–,–
CCCC[C@H]1C(=O)O[C@H](C)[C@H](NC(=O)c2cccc(NC=O)c2O)C(=O)O[C@@H](C)[C@@H]1OC(=O)c1ccccc1 [SPLENOCIN E],0.0159,0.0166,> 0.57,–,–,–,–
CCCCC[C@H]1C(=O)O[C@H](C)[C@H](NC(=O)c2cccc(NC=O)c2O)C(=O)O[C@@H](C)[C@@H]1OC(=O)c1ccccc1 [SPLENOCIN F],0.0068,0.0094,> 0.56,–,–,–,–
CCCCCC[C@H]1C(=O)O[C@H](C)[C@H](NC(=O)c2cccc(NC=O)c2O)C(=O)O[C@@H](C)[C@@H]1OC(=O)c1ccccc1 [SPLENOCIN G],0.0052,0.005,> 0.55,–,–,85,75
CCCCC(C)C[C@H]1C(=O)O[C@H](C)[C@H](NC(=O)c2cccc(NC=O)c2O)C(=O)O[C@@H](C)[C@@H]1OC(=O)c1ccccc1 (some centres undefined) [SPLENOCIN H],0.0051,0.0043,> 1.6,–,–,–,–
C[C@@H]1OC(=O)[C@@H](NC(=O)c2cccc(NC=O)c2O)[C@@H](C)OC(=O)[C@H](Cc2ccccc2)[C@H]1OC(=O)c1ccccc1 [SPLENOCIN I],0.0152,0.0158,> 0.54,–,–,–,–
C[C@@H]1OC(=O)[C@@H](NC(=O)c2cccc(NC=O)c2O)[C@@H](C)OC(=O)[C@H](Cc2ccccc2)[C@H]1O [SPLENOCIN J],0.826,1.02,> 6,–,–,–,–
